# Test results reported in ChEMBL document CHEMBL4312006, “A novel chalcone derivative as Nrf2 activator attenuates learning and memory impairment in a scopolamine-induced mouse model” (Eur J Med Chem, 2020).
# Activity calls are given as the source filed them. The rule behind the calls is not given here.
# Experiments:
# [1] = Stability in rat plasma assessed as compound remaining after 30 mins; type: ADME, cell-free; conditions: read-out: Stability
# [2] = target: T1, Nuclear factor erythroid 2-related factor 2 (Mus musculus) (UniProt Q60795); assay: Activation of NRF2 in mouse BV2 cells assessed as inhibition of H2O2-induced reduction in SOD activity incubated for 6 hrs followed by H2O2 stimulation and measured after 18 hrs by WST-1 based assay; type: cell-based
# T1 sequence (whole entry): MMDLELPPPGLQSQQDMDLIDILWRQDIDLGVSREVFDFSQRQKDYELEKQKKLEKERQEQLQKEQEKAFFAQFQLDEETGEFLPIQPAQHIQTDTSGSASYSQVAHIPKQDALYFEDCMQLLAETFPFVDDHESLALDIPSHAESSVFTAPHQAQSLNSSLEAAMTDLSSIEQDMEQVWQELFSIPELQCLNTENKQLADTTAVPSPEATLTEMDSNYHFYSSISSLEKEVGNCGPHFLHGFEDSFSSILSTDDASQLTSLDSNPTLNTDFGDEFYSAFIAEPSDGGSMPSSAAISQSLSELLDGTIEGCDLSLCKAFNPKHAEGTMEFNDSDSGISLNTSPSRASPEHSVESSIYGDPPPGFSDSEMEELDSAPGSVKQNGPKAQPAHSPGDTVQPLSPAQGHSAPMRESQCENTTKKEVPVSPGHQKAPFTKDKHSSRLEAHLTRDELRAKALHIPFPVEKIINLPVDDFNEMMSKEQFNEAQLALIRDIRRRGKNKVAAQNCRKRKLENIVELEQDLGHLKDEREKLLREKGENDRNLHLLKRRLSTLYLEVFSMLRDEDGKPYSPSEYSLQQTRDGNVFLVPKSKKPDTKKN
# How it was run: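 BV-2 cells (1.0×10^6) treated with compound for 24 h, or for 6 h followed by 400 μM H2O2 for 18 h. Cells washed, sonicated in ice-cold PBS and centrifuged; supernatant assayed by WST-1/superoxide inhibition. Activity derived from the IC50 of the inhibition curve and given as U/mg protein (1 U = 50% inhibition of WST-1 reduction).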
# [3] = target: T1, Nuclear factor erythroid 2-related factor 2 (Mus musculus); assay: Activation of NRF2 in mouse BV2 cells assessed as increase in nuclear NRF2 level at 10 uM incubated for 2 hrs by Western blot analysis; type: cell-based
# How it was run: (§1)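 BV-2 cells washed in ice-cold PBS and lysed on ice for 40 min in RIPA buffer with protease inhibitors. Nuclear fractions prepared separately. 10 μg protein run on SDS-PAGE and blotted to PVDF. Membranes blocked in 5% skim milk/TBST and probed overnight at 4 °C for Nrf2, HO-1, GCLM or SOD1. HRP secondary with ECL detection. Band densities normalised to Lamin B1 or β-actin.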
# Homo sapiens = species on record: Homo sapiens; assay: Inhibition of H2O2-stimulated ROS production in […] BV2 cells at 10 uM preincubated for 24 hrs followed by H2O2 stimulation for 20 mins by DCFH-DA dye based assay; type: functional, cell-based
# How it was run: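 BV-2 microglial cells pretreated with 10 μM compound for 24 h, then exposed to a series of H2O2 concentrations for 20 min. Intracellular ROS measured by DCFH-DA fluorescence. One-way ANOVA with Tukey's test.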
# [4] = target: T1, Nuclear factor erythroid 2-related factor 2 (Mus musculus); assay: Activation of NRF2 in mouse BV2 cells assessed as increase in HO1 protein expression at 10 uM incubated for 12 hrs by Western blot analysis; type: cell-based; how it was run: as §1
# BV-2 [5] = assay: Inhibition of H2O2-stimulated ROS accumulation in mouse BV2 cells preincubated for 24 hrs followed by H2O2 stimulation for 20 mins by DCFH-DA dye based fluorescence microscopy; type: functional, cell-based
# How it was run: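 BV-2 cells treated with a range of compound concentrations for 24 h at 37 °C. Loaded with 40 μM DCFH-DA for 40 min, then 300 μM H2O2 added for 20 min in the dark. Cells washed with PBS and DCF fluorescence imaged by digital microscopy.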
# Mus musculus [6] = assay: Cognition enhancing effect in C57BL/6 mouse model of scopolamine-induced amnesia assessed as increase in […] percentage at 30 mg/kg, po administered for 5 days and measured on day 5 after 30 mins of scopolamine stimulation by Y-maze test; type: functional, organism-based
# How it was run: (§2)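 Male C57BL/6N mice given 30 mg/kg/day compound in saline by gavage for 5 days. Scopolamine 2 mg/kg in saline given i.p. 30 min before testing on the last day. Mice handled daily for 7 days beforehand. Free exploration of a three-arm Y-maze for 10 min, with entries scored manually (all four paws). Alternation = consecutive entries into three different arms.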
# [7] = target: T1, Nuclear factor erythroid 2-related factor 2 (Mus musculus); assay: Activation of NRF2 in mouse BV2 cells assessed as inhibition of LPS-stimulated NO production preincubated for 6 hrs followed by LPS stimulation for 24 hrs by Griess reagent-based assay; type: cell-based
# How it was run: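 BV-2 cells pretreated with a range of compound concentrations for 6 h, then stimulated with 1 µg/mL LPS for 24 h. Medium nitrite measured by Griess reaction (sulfanilamide/phosphoric acid, then NED, 5 min each at room temperature in the dark). Absorbance at 540 nm read against a nitrite standard curve.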
# [8] = target: T1, Nuclear factor erythroid 2-related factor 2 (Mus musculus); assay: Activation of NRF2 in mouse BV2 cells assessed as inhibition of LPS-stimulated iNOS expression preincubated for 3 hrs followed by LPS stimulation for 24 hrs by Western blot analysis; type: cell-based
# How it was run: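 LPS-stimulated BV-2 cells pretreated with compound for 3 h. iNOS immunoblot (1:500) on 10 μg RIPA lysate protein, detected by ECL. Densities normalised to β-actin or Lamin B1 and compared with LPS-treated control.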
# [9] = target: T1, Nuclear factor erythroid 2-related factor 2 (Mus musculus); assay: Activation of NRF2 in mouse BV2 cells assessed as increase in nuclear NRF2 level incubated for 6 hrs by Western blot analysis; type: cell-based; how it was run: as §1
# [10] = Lipophilicity, log P of the compound; type: physicochemical; conditions: octanol/water
# Mus musculus [11] = assay: Effect on mean number of arm entries in C57BL/6 mouse model of scopolamine-induced amnesia at 30 mg/kg, po administered for 5 days and measured on day 5 after 30 mins of scopolamine stimulation by Y-maze test; type: ADME, organism-based; conditions: in vivo; how it was run: as §2
# [12] = target: T1, Nuclear factor erythroid 2-related factor 2 (Mus musculus); assay: Activation of NRF2 in mouse BV2 cells assessed as increase in GCLM protein expression at 3 uM incubated for 6 hrs by Western blot analysis; type: cell-based; how it was run: as §1
# [13] = target: T1, Nuclear factor erythroid 2-related factor 2 (Mus musculus); assay: Activation of NRF2 in mouse BV2 cells assessed as increase in HO1 mRNA level at 0.1 to 10 uM incubated for 8 hrs by qRT-PCR analysis; type: cell-based
# How it was run: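 BV-2 microglia grown in RPMI 1640 with 10% FBS, 2.05 mM L-glutamine and penicillin-streptomycin at 37 °C, 5% CO2. Cells exposed to a range of compound concentrations for 8 h. Ho-1 or Gclm mRNA measured by qRT-PCR and expressed relative to untreated control. Means ± SEM, one-way ANOVA with Dunnett's test.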
# [14] = target: T1, Nuclear factor erythroid 2-related factor 2 (Mus musculus); assay: Activation of NRF2 in mouse BV2 cells assessed as increase in HO1 protein expression incubated for 12 hrs by Western blot analysis; type: cell-based; how it was run: as §1
# [15] = target: T1, Nuclear factor erythroid 2-related factor 2 (Mus musculus); assay: Activation of NRF2 in mouse BV2 cells assessed as increase in total NRF2 level at 0.1 to 10 uM incubated for 6 hrs by Western blot analysis; type: cell-based; how it was run: as §1
# BV-2 [16] = assay: Cytotoxicity against mouse BV2 cells assessed as reduction in cell viability upto 10 uM incubated for 24 hrs by WST assay; type: cell-based; conditions: bv-2, 24 h
# How it was run: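 BV-2 cells incubated with compound concentrations up to 10 µM for 24 h at 37 °C. Ez-Cytox WST reagent added for 1 h and formazan absorbance read at 450 nm.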
compound,measurement,setting,value
CN1CCN(C(=O)COc2ccc(C(=O)/C=C/c3ccccc3C(F)(F)F)cc2)CC1.Cl,remaining at 0.5 h,[1],99.3%
same,Activity,[2],Active
same,Activity,[3],Active
same,inhibition,Homo sapiens,Active
same,fold change (FC),[4],> 7
same,inhibition,BV-2 [5],Dose-dependent effect
same,Activity,Mus musculus [6],Active
same,Activity,[7],Dose-dependent effect
same,Activity,[8],Dose-dependent effect
same,Activity,[9],Dose-dependent effect
same,logP,[10],3.22
same,activity,Mus musculus [11],Non-Toxic
same,Activity,[12],Active
same,Activity,[13],Active
same,Activity,[14],Dose-dependent effect
same,Activity,[15],Active
same,activity,BV-2 [16],Non-Toxic
